Compound activity deposited in PubChem BioAssay by Broad Institute.
Many of the other results were omitted from the sample, so hits are more common in it than they were.
E-selectin induc – E-selectin induction in HUVECs, primary screen, imaging, HUVEC, immunofluorescence imaging, single point. P16581. normalized: neutral wells 0, TNF-alpha wells 100. activation, % at 7.58 µM. 0.37% of 260,000 active. AID 686992, 2013;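 active means mean E-selectin-positive cell signal at least 10% of the positive control, reached in at least 60% of replicates, without over 20% cell loss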
Target sequence (P16581 whole entry, looked up): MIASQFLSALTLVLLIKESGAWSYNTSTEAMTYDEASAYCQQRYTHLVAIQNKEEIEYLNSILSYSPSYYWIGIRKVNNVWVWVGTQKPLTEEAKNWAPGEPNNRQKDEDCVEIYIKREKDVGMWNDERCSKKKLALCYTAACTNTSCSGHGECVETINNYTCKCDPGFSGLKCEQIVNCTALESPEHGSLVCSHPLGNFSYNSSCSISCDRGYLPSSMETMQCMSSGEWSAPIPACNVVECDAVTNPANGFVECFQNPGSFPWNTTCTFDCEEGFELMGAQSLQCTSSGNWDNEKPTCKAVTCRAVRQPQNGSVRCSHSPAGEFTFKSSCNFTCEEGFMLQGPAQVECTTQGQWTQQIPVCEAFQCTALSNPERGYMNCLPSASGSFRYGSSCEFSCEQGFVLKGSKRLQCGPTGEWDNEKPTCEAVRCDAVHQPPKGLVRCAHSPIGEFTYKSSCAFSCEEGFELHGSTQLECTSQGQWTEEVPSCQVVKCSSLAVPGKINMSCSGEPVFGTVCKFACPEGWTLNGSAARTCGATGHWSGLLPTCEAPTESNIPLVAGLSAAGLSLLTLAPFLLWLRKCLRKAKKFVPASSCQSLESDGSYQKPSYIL
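System: HUVEC, human umbilical vein endothelial cells; quantity: 3,000 cells/well; buffer or medium: EGM-2 medium, gelatin-coated wells; dosing: single-point compound dose; detection: immunofluorescence imaging; evaluation: % PE-positive cells; benchmarks: TNF-alpha, DMSO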
Numbers without * were called inactive.

How did CC(Sc1ncnc2sc(-c3ccccc3)cc12)C(=O)NCC1CCCO1 (configuration not stated) do in these assays?
E-selectin induc: -2.4

How did COC(=O)C[C@H]1CC[C@H]2[C@H](COc3ccc(NC(=O)c4cc(F)cc(F)c4)cc3C(=O)N2C)O1 do in these assays?
E-selectin induc: 0.0

Results for CCN(C(=O)CN1CCCCC1)c1c(N)n(Cc2ccccc2)c(=O)[nH]c1=O ?
E-selectin induc: 0.2

What do the screens show for `O=C(Cc1ccncc1)NCC[C@@H]1CC[C@H](NC(=O)Nc2ccc(Cl)cc2)[C@H](CO)O1`?
E-selectin induc: -0.1

Results for COc1cccc(S(=O)(=O)Nc2ccc3c(c2)[C@@H]2C[C@@H](CC(=O)N(C)C)O[C@@H](CO)[C@@H]2O3)c1 ?
E-selectin induc: 0.2

Results for CO[C@H]1CN(C)C(=O)c2ccc(NC(=O)c3cccc(F)c3)cc2OC[C@H](C)N(C)C[C@@H]1C ?
E-selectin induc: 0.1

Results for C[C@H](CO)N1C[C@H](C)[C@H](CN(C)C)Oc2ccc(NC(=O)Nc3ccc4c(c3)OCO4)cc2CC1=O ?
E-selectin induc: 12.2

Results for CCN1CCN(C(=O)c2nn(C)c3c2CS(=O)(=O)c2ccccc2-3)CC1 ?
E-selectin induc: 0.0

How did O=C(CN(Cc1ccc(F)cc1)C(=O)CNS(=O)(=O)c1ccc(F)cc1)NCc1ccco1 do in these assays?
E-selectin induc: 30.1*

What do the screens show for `Cc1nc(N2CCN(c3ccccn3)CC2)c2c(C)c(C(=O)Nc3ccccc3F)sc2n1`?
E-selectin induc: -1.4

Results for Cn1c(-c2cccc(Br)c2)cnc1NCc1ccccc1O ?
E-selectin induc: 0.0

What do the screens show for `Cc1noc(C)c1NC(=O)N(C)C[C@H]1Oc2c(NC(=O)c3nc4ccccc4s3)cccc2C(=O)N([C@H](C)CO)C[C@@H]1C`?
E-selectin induc: -0.1

What do the screens show for `COC(CNC(=O)c1ccc2c(=O)n(Cc3ccc(Cl)cc3)c(=S)[nH]c2c1)OC`?
E-selectin induc: 4.3

What do the screens show for `CCNC(=O)c1cc2c(c(-c3cccc(-c4cccc(OC)c4)c3)n1)[C@H](CCO)N([S@@](=O)C(C)(C)C)C2`?
E-selectin induc: 0.1

How did O=[N+]([O-])c1ccc(N=NN(CCO)CCO)cc1 do in these assays?
E-selectin induc: 0.0

How did C[C@@H]1CN([C@H](C)CO)C(=O)Cc2cc(NC(=O)Nc3ccccc3)ccc2O[C@@H]1CN(C)Cc1ccc(Cl)c(Cl)c1 do in these assays?
E-selectin induc: 0.9

Results for C[C@@H]1CN([C@H](C)CO)C(=O)c2cc(C3=CCCC3)cnc2O[C@@H]1CN(C)C(=O)Nc1cccc(F)c1 ?
E-selectin induc: 0.0

How did CC(C)NC(=O)Nc1ccc2c(c1)CC(=O)N([C@@H](C)CO)C[C@@H](C)[C@H](CN(C)Cc1ccc(Cl)c(Cl)c1)O2 do in these assays?
E-selectin induc: 21.9

How did COc1ccc2c3c([nH]c2c1)[C@@H](CO)N(Cc1ccccc1F)CC31CN(C(=O)C2CCC2)C1 do in these assays?
E-selectin induc: -0.5

How did COc1ccc(NC(=O)N(C)C[C@H]2Oc3ccc(NC(=O)Cc4ccccc4)cc3CC(=O)N([C@@H](C)CO)C[C@@H]2C)cc1 do in these assays?
E-selectin induc: 1.9

What do the screens show for `O=C(N[C@@H]1CC[C@@H](CCNS(=O)(=O)c2cccc(Cl)c2)O[C@H]1CO)c1ccncc1`?
E-selectin induc: 0.0

How did O=C(Nc1ccc(C(F)(F)F)cc1)N[C@H]1CC[C@H](CC(=O)N2CCCCC2)O[C@H]1CO do in these assays?
E-selectin induc: -0.4

What do the screens show for `CN(C)C(=O)c1ccc(-c2ccc3c(c2)[C@@H]2[C@@H](CCN2S(=O)(=O)c2cn(C)cn2)[C@H](CO)N3)cc1`?
E-selectin induc: -0.1

How did CN1C(=O)c2cc(NC(=O)c3cccc(C(F)(F)F)c3)ccc2OC[C@@H]2O[C@H](CC(=O)O)CC[C@@H]21 do in these assays?
E-selectin induc: 0.0

Results for O=C(NC1CCCC1)c1cc(-c2ccccc2O)on1 ?
E-selectin induc: 46.6*

What do the screens show for `O=C(C[C@H]1C=C[C@@H](NS(=O)(=O)c2cccc(F)c2)[C@@H](CO)O1)NCc1ccc2c(c1)OCO2`?
E-selectin induc: -0.3

What do the screens show for `CC(Sc1ncnc2sc(-c3ccccc3)cc12)C(=O)N1CCNC1=O` (configuration not stated)?
E-selectin induc: 38.6*

How did C/C=C/c1ccccc1[C@H]1[C@@H](CO)N(C(=O)NC2CCCCC2)[C@H]1C#N do in these assays?
E-selectin induc: 0.1

What do the screens show for `C[C@@H]1CN([C@@H](C)CO)C(=O)c2cc(NC(=O)C3CCCCC3)ccc2O[C@@H]1CN(C)C(=O)Nc1ccc2c(c1)OCO2`?
E-selectin induc: -1.2

Results for CC(C)Sc1nc2c(cnn2-c2ccc(F)cc2)c(=O)[nH]1 ?
E-selectin induc: -0.1

Results for CO[C@@H]1CN(C)C(=O)c2ccc(NS(=O)(=O)c3ccccc3C)cc2OC[C@@H](C)N(C)C[C@H]1C ?
E-selectin induc: -0.1

Results for COc1ccc(NC2CCCN(C(=O)c3ccc4nc(C)c(C)nc4c3)C2)cc1OC (configuration not stated) ?
E-selectin induc: -0.1

Results for COCC(=O)N1CC2(C1)CN(C(=O)c1ccccn1)[C@@H](CO)c1c2c2ccc(OC)cc2n1C ?
E-selectin induc: -0.2

Results for c1ccc(CCN(Cc2ccccc2)Cc2nc(C3CC3)no2)cc1 ?
E-selectin induc: -0.1

What do the screens show for `C[C@@H]1CN([C@@H](C)CO)C(=O)c2cc(NC(=O)Nc3ccc4c(c3)OCO4)ccc2O[C@@H](C)CCCCO[C@H]1CN(C)C(=O)c1ccccc1`?
E-selectin induc: 0.2

Results for CCC(=O)N(C)C[C@H]1Oc2ncc(Br)cc2C(=O)N([C@@H](C)CO)C[C@H]1C ?
E-selectin induc: 89.6*

Results for COc1cccc(CNC(=O)C[C@@H]2C=C[C@@H](NC(=O)C3CC3)[C@@H](CO)O2)c1 ?
E-selectin induc: 0.9

Results for CO[C@@H]1CN(C)C(=O)c2cc(NC(C)=O)ccc2OC[C@@H](C)N(CCC(F)(F)F)C[C@H]1C ?
E-selectin induc: -0.1

Results for Cc1noc(C)c1NC(=O)Nc1ccc2c(c1)C(=O)N([C@H](C)CO)C[C@H](C)[C@H](CN(C)C(=O)Nc1c(C)noc1C)OCCCC[C@H](C)O2 ?
E-selectin induc: 0.3

How did COc1cc(C(C(=O)NC2CCCC2)N(CCO)C(=O)Cn2nnc(-c3ccc(C)o3)n2)ccc1O (configuration not stated) do in these assays?
E-selectin induc: -0.1

Results for CC1CC(C)CN(C(=O)c2nn(C)c3c2CS(=O)(=O)c2ccccc2-3)C1 (configuration not stated) ?
E-selectin induc: 94.9*

What do the screens show for `COc1cccc(-c2cccc(-c3nc(C(=O)Nc4ccc(-c5ccccc5)cc4)cc4c3[C@@H](CCO)N(S(=O)C(C)(C)C)C4)c2)c1` (some centres not stated)?
E-selectin induc: 35.7*

How did C[C@@H]1CN([C@@H](C)CO)S(=O)(=O)c2ccc(C#Cc3ccncc3)cc2O[C@@H]1CN(C)C(=O)C1CC1 do in these assays?
E-selectin induc: 0.8

How did CC(C)NC(=O)N(C)C[C@@H]1Oc2ccc(NC(=O)CCC(F)(F)F)cc2CC(=O)N([C@@H](C)CO)C[C@H]1C do in these assays?
E-selectin induc: 112.8*

Results for COCCCNC(=O)c1ccc2c(=O)n(Cc3ccccc3OC)c(=S)[nH]c2c1 ?
E-selectin induc: 0.0

What do the screens show for `CC(Oc1cccc2cccnc12)C(=O)N/N=C/c1ccccc1` (configuration not stated)?
E-selectin induc: 5.0
